Test system: U2OS
Assay: Multiplex assay against U2OS
Format: toxicity, cell-based
Details: human
How it was run: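 Live cells were stained at seeding with Hoechst33342, BioTracker Green Microtubule Cytoskeleton Dye, MitoTracker Red and Annexin V Alexa Fluor 680, then imaged on a CQ1 microscope at 37°C and 5% CO2 after compound addition. CellPathfinder machine-learning gating split cells into Hoechst high-intensity objects or normal cells. Normal cells were split into healthy, pyknosed or fragmented nuclei, and pyknosed cells into mitotic or apoptotic. Tubulin, mitochondrial-mass and membrane-permeability phenotypes are per cents of healthy-nucleus cells.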

[1] = 12 h, 1 µM, compound concentration 1 uM, replicate 1
[2] = 12 h, 1 µM, compound concentration 1 uM, replicate 2
[3] = 12 h, 10 µM, compound concentration 10 uM, replicate 1
[4] = 12 h, 10 µM, compound concentration 10 uM, replicate 2
[5] = 24 h, 1 µM, compound concentration 1 uM, replicate 1
[6] = 24 h, 1 µM, compound concentration 1 uM, replicate 2
[7] = 24 h, 10 µM, compound concentration 10 uM, replicate 1
[8] = 24 h, 10 µM, compound concentration 10 uM, replicate 2
[9] = 48 h, 1 µM, compound concentration 1 uM, replicate 1
[10] = 48 h, 1 µM, compound concentration 1 uM, replicate 2
[11] = 48 h, 10 µM, compound concentration 10 uM, replicate 1
[12] = 48 h, 10 µM, compound concentration 10 uM, replicate 2

Question: Which results are given for COc1c(Nc2ccc(S(C)(=O)=O)nc2C)ncnc1OC1CCN(C(=O)OC(C)C)CC1 [ADP-597]?
Answer: Population Apoptotic (%) [1]: 82%; Population Fragmented Nuclei (%) [1]: 23%; Population Healthy Nuclei (%) [1]: 68%; Population Hoechst High Intensity Objects (%) [1]: 2%; Population Membrane Permeable-Phenotype (%) [1]: 7%; Population Mitochondria Different-Phenotype (%) [1]: 1%; Population Mitotic Cells (%) [1]: 17%; Population Normal (%) [1]: 97%; Population Pyknosed Nuclei (%) [1]: 8%; Population Tubulin-Different-Phenotype (%) [1]: 5%; Total Cell Count [1]: 208; Population Apoptotic (%) [2]: 75%; Population Fragmented Nuclei (%) [2]: 13%; Population Healthy Nuclei (%) [2]: 78%; Population Hoechst High Intensity Objects (%) [2]: 3%; Population Membrane Permeable-Phenotype (%) [2]: 11%; Population Mitotic Cells (%) [2]: 25%; Population Normal (%) [2]: 96%; Population Tubulin-Different-Phenotype (%) [2]: 2%; Total Cell Count [2]: 95; Population Apoptotic (%) [3]: 93%; Population Fragmented Nuclei (%) [3]: 27%; Population Healthy Nuclei (%) [3]: 60%; Population Hoechst High Intensity Objects (%) [3]: 8%; Population Membrane Permeable-Phenotype (%) [3]: 7%; Population Mitochondria Different-Phenotype (%) [3]: 2%; Population Mitotic Cells (%) [3]: 6%; Population Normal (%) [3]: 91%; Population Pyknosed Nuclei (%) [3]: 11%; Population Tubulin-Different-Phenotype (%) [3]: 4%; Total Cell Count [3]: 266; Population Apoptotic (%) [4]: 85%; Population Fragmented Nuclei (%) [4]: 10%; Population Healthy Nuclei (%) [4]: 77%; Population Hoechst High Intensity Objects (%) [4]: 4%; Population Mitochondria Different-Phenotype (%) [4]: 3%; Population Mitotic Cells (%) [4]: 14%; Population Normal (%) [4]: 95%; Population Tubulin-Different-Phenotype (%) [4]: 1%; Total Cell Count [4]: 128; Population Apoptotic (%) [5]: 88%; Population Fragmented Nuclei (%) [5]: 24%; Population Healthy Nuclei (%) [5]: 67%; Population Hoechst High Intensity Objects (%) [5]: 3%; Population Membrane Permeable-Phenotype (%) [5]: 7%; Population Mitochondria Different-Phenotype (%) [5]: 3%; Population Mitotic Cells (%) [5]: 11%; Population Normal (%) [5]: 96%; Population Pyknosed Nuclei (%) [5]: 7%; Population Tubulin-Different-Phenotype (%) [5]: 3%; Total Cell Count [5]: 239; Population Apoptotic (%) [6]: 80%; Population Fragmented Nuclei (%) [6]: 12%; Population Healthy Nuclei (%) [6]: 79%; Population Membrane Permeable-Phenotype (%) [6]: 8%; Population Mitotic Cells (%) [6]: 20%; Population Pyknosed Nuclei (%) [6]: 8%; Population Tubulin-Different-Phenotype (%) [6]: 5%; Total Cell Count [6]: 129; Population Apoptotic (%) [7]: 88%; Population Fragmented Nuclei (%) [7]: 30%; Population Healthy Nuclei (%) [7]: 61%; Population Hoechst High Intensity Objects (%) [7]: 6%; Population Membrane Permeable-Phenotype (%) [7]: 8%; Population Mitochondria Different-Phenotype (%) [7]: 2%; Population Mitotic Cells (%) [7]: 12%; Population Normal (%) [7]: 93%; Population Pyknosed Nuclei (%) [7]: 8%; Population Tubulin-Different-Phenotype (%) [7]: 4%; Total Cell Count [7]: 305; Population Apoptotic (%) [8]: 83%; Population Fragmented Nuclei (%) [8]: 11%; Population Healthy Nuclei (%) [8]: 80%; Population Hoechst High Intensity Objects (%) [8]: 5%; Population Membrane Permeable-Phenotype (%) [8]: 6%; Population Mitochondria Different-Phenotype (%) [8]: 4%; Population Mitotic Cells (%) [8]: 16%; Population Normal (%) [8]: 94%; Population Tubulin-Different-Phenotype (%) [8]: 1%; Total Cell Count [8]: 155; Population Apoptotic (%) [9]: 80%; Population Fragmented Nuclei (%) [9]: 19%; Population Healthy Nuclei (%) [9]: 72%; Population Hoechst High Intensity Objects (%) [9]: 2%; Population Membrane Permeable-Phenotype (%) [9]: 6%; Population Mitochondria Different-Phenotype (%) [9]: 5%; Population Mitotic Cells (%) [9]: 19%; Population Normal (%) [9]: 97%; Population Pyknosed Nuclei (%) [9]: 7%; Population Tubulin-Different-Phenotype (%) [9]: 2%; Total Cell Count [9]: 339; Population Apoptotic (%) [10]: 81%; Population Fragmented Nuclei (%) [10]: 20%; Population Healthy Nuclei (%) [10]: 67%; Population Membrane Permeable-Phenotype (%) [10]: 5%; Population Mitochondria Different-Phenotype (%) [10]: 4%; Population Mitotic Cells (%) [10]: 18%; Population Pyknosed Nuclei (%) [10]: 12%; Total Cell Count [10]: 185; Population Apoptotic (%) [11]: 79%; Population Fragmented Nuclei (%) [11]: 24%; Population Healthy Nuclei (%) [11]: 62%; Population Hoechst High Intensity Objects (%) [11]: 6%; Population Membrane Permeable-Phenotype (%) [11]: 6%; Population Mitochondria Different-Phenotype (%) [11]: 4%; Population Mitotic Cells (%) [11]: 20%; Population Normal (%) [11]: 93%; Population Pyknosed Nuclei (%) [11]: 13%; Population Tubulin-Different-Phenotype (%) [11]: 2%; Total Cell Count [11]: 356; Population Apoptotic (%) [12]: 92%; Population Fragmented Nuclei (%) [12]: 10%; Population Healthy Nuclei (%) [12]: 77%; Population Hoechst High Intensity Objects (%) [12]: 3%; Population Membrane Permeable-Phenotype (%) [12]: 4%; Population Mitochondria Different-Phenotype (%) [12]: 0%; Population Mitotic Cells (%) [12]: 8%; Population Normal (%) [12]: 96%; Population Pyknosed Nuclei (%) [12]: 11%; Total Cell Count [12]: 223

Reference: ChEMBL document CHEMBL5058577, “EUbOPEN Chemogenomics Library 2 (Multiplex)” (2022)
